Data reported in ChEMBL document CHEMBL1629601, “In vitro susceptibility of field isolates of Leishmania donovani to Miltefosine and amphotericin B: correlation with sodium antimony gluconate susceptibility and implications for treatment in areas of endemicity” (2009).
In brackets after ≈: the same amount, converted by molar mass.

Columns and labels:
Assay type in all cases: functional
Leishmania donovani [1] = assay: Antimicrobial activity against Leishmania donovani K59 amastigote; details: read-out: ED50 (the source's name)
Leishmania donovani [2] = assay: Antimicrobial activity against Leishmania donovani LdAG83 amastigote; details: read-out: ED50 (the source's name)
Leishmania donovani [3] = assay: Antimicrobial activity against Leishmania donovani LdAG83 promastigote; details: read-out: ED50 (the source's name)
Leishmania donovani [4] = assay: Antimicrobial activity against Leishmania donovani K516 promastigote; details: read-out: ED50 (the source's name)
Leishmania donovani [5] = assay: Antimicrobial activity against Leishmania donovani K516 amastigote; details: read-out: ED50 (the source's name)
Leishmania donovani [6] = assay: Antimicrobial activity against Leishmania donovani K509 amastigote; details: read-out: ED50 (the source's name)
Leishmania donovani [7] = assay: Antimicrobial activity against Leishmania donovani K509 promastigote; details: read-out: ED50 (the source's name)
Leishmania donovani [8] = assay: Antimicrobial activity against Leishmania donovani K80 amastigote; details: read-out: ED50 (the source's name)
Leishmania donovani [9] = assay: Antimicrobial activity against Leishmania donovani K80 promastigote; details: read-out: ED50 (the source's name)
Leishmania donovani [10] = assay: Antimicrobial activity against Leishmania donovani K111 amastigote; details: read-out: ED50 (the source's name)
Leishmania donovani [11] = assay: Antimicrobial activity against Leishmania donovani K111 promastigote; details: read-out: ED50 (the source's name)
Leishmania donovani [12] = assay: Antimicrobial activity against Leishmania donovani K132 amastigote; details: read-out: ED50 (the source's name)
Leishmania donovani [13] = assay: Antimicrobial activity against Leishmania donovani K132 promastigote; details: read-out: ED50 (the source's name)
Leishmania donovani [14] = assay: Antimicrobial activity against Leishmania donovani K133 amastigote; details: read-out: ED50 (the source's name)
Leishmania donovani [15] = assay: Antimicrobial activity against Leishmania donovani K135 promastigote; details: read-out: ED50 (the source's name)
Leishmania donovani [16] = assay: Antimicrobial activity against Leishmania donovani K216 amastigote; details: read-out: ED50 (the source's name)
Leishmania donovani [17] = assay: Antimicrobial activity against Leishmania donovani K216 promastigote; details: read-out: ED50 (the source's name)
Leishmania donovani [18] = assay: Antimicrobial activity against Leishmania donovani K435 amastigote; details: read-out: ED50 (the source's name)
Leishmania donovani [19] = assay: Antimicrobial activity against Leishmania donovani K435 promastigote; details: read-out: ED50 (the source's name)
Leishmania donovani [20] = assay: Antimicrobial activity against Leishmania donovani K59M20 amastigote; details: read-out: ED50 (the source's name)
Leishmania donovani [21] = assay: Antimicrobial activity against Leishmania donovani K59M20 promastigote; details: read-out: ED50 (the source's name)
Leishmania donovani [22] = assay: Decrease in LdMT gene expression in Leishmania donovani K59 by RT-PCR method
In short: (§1)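 VL field isolates of L. donovani. Transcript levels of LdMT or LdRos3 were measured by real-time RT-PCR with SYBR green and analysed by the 2−ΔΔCt method. The expression index is the ratio of gene expression to that of the standard L. donovani strain LdAG83, and a decrease is relative to LdAG83. Values are means of three independent experiments.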

Leishmania donovani [23] = assay: Decrease in LdRoS3 gene expression in Leishmania donovani K59 by RT-PCR method; in short: as §1
Leishmania donovani [24] = assay: Decrease in LdMT gene expression in Leishmania donovani K131 by RT-PCR method
In short: (§2)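 LdMT transcript levels were measured by real-time RT-PCR with SYBR green and analysed by the 2−ΔΔCt method. They are expressed as an expression index, the ratio relative to reference strain LdAG83, and are the mean of three independent experiments.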

Leishmania donovani [25] = assay: Decrease in LdRoS3 gene expression in Leishmania donovani K131 by RT-PCR method; in short: as §1
Leishmania donovani [26] = assay: Decrease in LdMT gene expression in Leishmania donovani K149 by RT-PCR method; in short: as §2
Leishmania donovani [27] = assay: Decrease in LdRoS3 gene expression in Leishmania donovani K149 by RT-PCR method; in short: as §1
Leishmania donovani [28] = assay: Decrease in LdMT gene expression in Leishmania donovani K192 by RT-PCR method; in short: as §1
Leishmania donovani [29] = assay: Decrease in LdRoS3 gene expression in Leishmania donovani K192 by RT-PCR method; in short: as §1
Leishmania donovani [30] = assay: Decrease in LdMT gene expression in Leishmania donovani K251 by RT-PCR method; in short: as §1
Leishmania donovani [31] = assay: Decrease in LdRoS3 gene expression in Leishmania donovani K251 by RT-PCR method; in short: as §1
Leishmania donovani [32] = assay: Decrease in LdMT gene expression in Leishmania donovani K417 by RT-PCR method; in short: as §1
Leishmania donovani [33] = assay: Decrease in LdRoS3 gene expression in Leishmania donovani K417 by RT-PCR method; in short: as §1
Leishmania donovani [34] = assay: Decrease in LdMT gene expression in Leishmania donovani K429 by RT-PCR method; in short: as §1
Leishmania donovani [35] = assay: Decrease in LdRoS3 gene expression in Leishmania donovani K429 by RT-PCR method; in short: as §1
Leishmania donovani [36] = assay: Decrease in LdMT gene expression in Leishmania donovani K439 by RT-PCR method; in short: as §1
Leishmania donovani [37] = assay: Decrease in LdRoS3 gene expression in Leishmania donovani K439 by RT-PCR method; in short: as §1
Leishmania donovani [38] = assay: Decrease in LdMT gene expression in Leishmania donovani K498 by RT-PCR method; in short: as §1
Leishmania donovani [39] = assay: Decrease in LdRoS3 gene expression in Leishmania donovani K498 by RT-PCR method; in short: as §1
Leishmania donovani [40] = assay: Decrease in LdMT gene expression in Leishmania donovani K516 by RT-PCR method; in short: as §1
Leishmania donovani [41] = assay: Decrease in LdRoS3 gene expression in Leishmania donovani K516 by RT-PCR method; in short: as §1

EC50 (Leishmania donovani [1]): 1.86 µg/mL (≈ 4.56 µM) | EC50 (Leishmania donovani [2]): 0.85 µg/mL (≈ 2.09 µM) | EC50 (Leishmania donovani [3]): 1.05 µg/mL (≈ 2.58 µM) | EC50 (Leishmania donovani [4]): 1.62 µg/mL (≈ 3.97 µM) | EC50 (Leishmania donovani [5]): 2.02 µg/mL (≈ 4.96 µM) | EC50 (Leishmania donovani [6]): 2.16 µg/mL (≈ 5.3 µM) | EC50 (Leishmania donovani [7]): 1.94 µg/mL (≈ 4.76 µM) | EC50 (Leishmania donovani [8]): 1.32 µg/mL (≈ 3.24 µM) | EC50 (Leishmania donovani [9]): 1.58 µg/mL (≈ 3.88 µM) | EC50 (Leishmania donovani [10]): 0.85 µg/mL (≈ 2.09 µM) | EC50 (Leishmania donovani [11]): 0.47 µg/mL (≈ 1.15 µM) | EC50 (Leishmania donovani [12]): 0.48 µg/mL (≈ 1.18 µM) | EC50 (Leishmania donovani [13]): 0.53 µg/mL (≈ 1.3 µM) | EC50 (Leishmania donovani [14]): 0.93 µg/mL (≈ 2.28 µM) | EC50 (Leishmania donovani [15]): 0.86 µg/mL (≈ 2.11 µM) | EC50 (Leishmania donovani [16]): 0.91 µg/mL (≈ 2.23 µM) | EC50 (Leishmania donovani [17]): 0.76 µg/mL (≈ 1.86 µM) | EC50 (Leishmania donovani [18]): 1.08 µg/mL (≈ 2.65 µM) | EC50 (Leishmania donovani [19]): 1.16 µg/mL (≈ 2.85 µM) | EC50 (Leishmania donovani [20]): > 15 µg/mL | EC50 (Leishmania donovani [21]): > 15 µg/mL
Compound: CCCCCCCCCCCCCCCCOP(=O)([O-])OCC[N+](C)(C)C [MILTEFOSINE]
fold change (FC) (Leishmania donovani [22]): 2.84 | fold change (FC) (Leishmania donovani [23]): 4.06 | fold change (FC) (Leishmania donovani [24]): 2.43 | fold change (FC) (Leishmania donovani [25]): 11.1 | fold change (FC) (Leishmania donovani [26]): 1.08 | fold change (FC) (Leishmania donovani [27]): 7.69 | fold change (FC) (Leishmania donovani [28]): 0.23 | fold change (FC) (Leishmania donovani [29]): 1.9 | fold change (FC) (Leishmania donovani [30]): 7.68 | fold change (FC) (Leishmania donovani [31]): 52.63 | fold change (FC) (Leishmania donovani [32]): 1.88 | fold change (FC) (Leishmania donovani [33]): 5.02 | fold change (FC) (Leishmania donovani [34]): 1.26 | fold change (FC) (Leishmania donovani [35]): 8.85 | fold change (FC) (Leishmania donovani [36]): 4.76 | fold change (FC) (Leishmania donovani [37]): 3.12 | fold change (FC) (Leishmania donovani [38]): 1.38 | fold change (FC) (Leishmania donovani [39]): 7.63 | fold change (FC) (Leishmania donovani [40]): 8 | fold change (FC) (Leishmania donovani [41]): 83.33
